How the values were obtained:
[1] = Metabolic stability in human liver microsomes assessed as parent compound remaining after 30 mins; type: ADME, Microsome; conditions: read-out: Stability
Method in brief: (§1)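 Compounds incubated with liver microsomes from human, rat, mouse, dog or monkey. Read-out is percent parent compound remaining at 30 min of incubation.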

Rattus norvegicus = species on record: Rattus norvegicus; assay: Antithrombotic activity in rat assessed as platelet aggregation; type: functional
Method in brief: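 Functional EP3 antagonism measured in a rat platelet aggregation assay. Values reported as EC50 in nM.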

Cytochrome P450 3A4 [2] = target: T1, Cytochrome P450 3A4 (Homo sapiens, UniProt P08684); assay: Inhibition of human CYP3A4 using 7-benzyloxy-4-trifluoromethylcoumarin as substrate; type: ADME
Method in brief: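 Inhibition of human CYP3A4 with 7-benzyloxy-4-trifluoromethylcoumarin (BFC) as substrate. Values given as IC50.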

[3] = target: T2, Prostaglandin E2 receptor EP3 subtype (Homo sapiens, UniProt P43115); assay: Displacement of [3H]PGE2 from human EP3 receptor in buffer
T2 sequence (P43115 whole entry): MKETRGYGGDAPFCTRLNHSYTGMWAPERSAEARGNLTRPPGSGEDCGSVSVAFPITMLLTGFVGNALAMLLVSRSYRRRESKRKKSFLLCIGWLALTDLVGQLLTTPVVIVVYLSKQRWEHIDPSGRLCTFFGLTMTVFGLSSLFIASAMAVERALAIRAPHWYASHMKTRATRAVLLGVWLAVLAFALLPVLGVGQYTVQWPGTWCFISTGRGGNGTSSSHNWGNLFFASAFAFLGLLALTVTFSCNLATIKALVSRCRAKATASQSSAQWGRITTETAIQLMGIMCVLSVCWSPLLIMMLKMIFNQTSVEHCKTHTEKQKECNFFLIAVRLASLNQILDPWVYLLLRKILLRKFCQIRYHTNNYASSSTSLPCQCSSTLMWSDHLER

[4] = Metabolic stability in mouse liver microsomes assessed as parent compound remaining after 30 mins; type: ADME, Microsome; conditions: read-out: Stability; method in brief: as §1
[5] = Metabolic stability in rat liver microsomes assessed as parent compound remaining after 30 mins; type: ADME, Microsome; conditions: read-out: Stability; method in brief: as §1
[6] = target: T2, Prostaglandin E2 receptor EP3 subtype; assay: Displacement of [3H]PGE2 from human EP3 receptor in presence of 10% human serum
[7] = Metabolic stability in dog liver microsomes assessed as parent compound remaining after 30 mins; type: ADME, Canis lupus familiaris, Microsome; conditions: read-out: Stability; method in brief: as §1
[8] = target: T2, Prostaglandin E2 receptor EP3 subtype; assay: Partial displacement of [3H]PGE2 from human EP3 receptor in presence of 10% human serum
[9] = assessed as parent compound remaining after 30 mins; conditions: read-out: Stability
[10] = Metabolic stability in monkey liver microsomes assessed as parent compound remaining after 30 mins; type: ADME, Macaca mulatta, Microsome; conditions: rhesus monkey, read-out: Stability; method in brief: as §1
Cytochrome P450 1A2 = target: T3, Cytochrome P450 1A2 (Homo sapiens, UniProt P05177); assay: Inhibition of human CYP1A2; type: ADME
T3 sequence (P05177 whole entry): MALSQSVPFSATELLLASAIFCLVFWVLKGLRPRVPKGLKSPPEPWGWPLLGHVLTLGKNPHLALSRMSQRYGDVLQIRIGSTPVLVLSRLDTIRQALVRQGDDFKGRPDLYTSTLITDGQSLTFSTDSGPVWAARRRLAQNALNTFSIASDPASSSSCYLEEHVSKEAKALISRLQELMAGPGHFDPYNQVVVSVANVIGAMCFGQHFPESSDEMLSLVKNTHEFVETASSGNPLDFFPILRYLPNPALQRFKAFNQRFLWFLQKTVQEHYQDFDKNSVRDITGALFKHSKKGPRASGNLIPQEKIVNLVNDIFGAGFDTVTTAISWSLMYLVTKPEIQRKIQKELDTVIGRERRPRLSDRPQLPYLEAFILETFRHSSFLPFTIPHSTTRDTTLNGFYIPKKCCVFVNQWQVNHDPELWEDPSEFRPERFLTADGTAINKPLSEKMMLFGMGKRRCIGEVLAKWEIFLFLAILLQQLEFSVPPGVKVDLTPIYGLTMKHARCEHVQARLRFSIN

Cytochrome P450 2D6 = Cytochrome P450 2D6 (Homo sapiens, UniProt P10635); assay: Inhibition of human CYP2D6; type: ADME
[11] = target: Prostaglandin F2-alpha receptor (Homo sapiens, UniProt P43088); assay: Binding affinity to human FP receptor by radioligand displacement assay
Method in brief: (§2)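 Radioligand displacement assays on a human prostanoid receptor panel (EP2, EP4, FP, IP). IC50 values reported in µM.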

[12] = target: Prostaglandin E2 receptor EP2 subtype (Homo sapiens, UniProt P43116); assay: Binding affinity to human EP2 receptor by radioligand displacement assay; method in brief: as §2
Prostacyclin receptor = Prostacyclin receptor (Homo sapiens, UniProt P43119); assay: Binding affinity to human IP receptor by radioligand displacement assay; method in brief: as §2
Cytochrome P450 3A4 [13] = target: T1, Cytochrome P450 3A4; assay: Inhibition of human CYP3A4 using dibenzylfluorescein as substrate; type: ADME
Method in brief: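 Inhibition of human CYP3A4 with dibenzylfluorescein (DBF) as substrate. Values given as IC50.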

[14] = target: Prostaglandin E2 receptor EP4 subtype (Homo sapiens, UniProt P35408); assay: Binding affinity to human EP4 receptor by radioligand displacement assay; method in brief: as §2
Cytochrome P450 2C9 = Cytochrome P450 2C9 (Homo sapiens, UniProt P11712); assay: Inhibition of human CYP2C9; type: ADME
[15] = Half life in mouse at 6 mg/kg, iv; type: ADME, organism-based; parameters: dose 6 mg/kg, route intravenous; conditions: in vivo
Method in brief: (§3)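 Single iv dose of 6 mg/kg given to mouse and to rat. Half-life in hours derived from the plasma pharmacokinetic parameters, alongside predicted clearance and steady-state volume of distribution.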

[16] = Half life in rat at 6 mg/kg, iv; type: ADME, organism-based; parameters: dose 6 mg/kg, route intravenous; conditions: in vivo; method in brief: as §3

Chain of Prostaglandin F2-alpha receptor (P43088 whole entry): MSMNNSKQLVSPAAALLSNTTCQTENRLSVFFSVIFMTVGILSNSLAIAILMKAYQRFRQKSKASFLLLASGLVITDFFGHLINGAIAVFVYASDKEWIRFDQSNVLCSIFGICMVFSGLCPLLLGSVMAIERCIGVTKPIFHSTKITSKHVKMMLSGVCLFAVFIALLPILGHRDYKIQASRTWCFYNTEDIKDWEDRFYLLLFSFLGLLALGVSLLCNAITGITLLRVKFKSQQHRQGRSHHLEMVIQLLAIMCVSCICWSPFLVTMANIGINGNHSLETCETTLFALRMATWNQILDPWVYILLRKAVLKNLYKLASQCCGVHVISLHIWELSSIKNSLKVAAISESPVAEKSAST
Chain of Prostacyclin receptor (P43119 whole entry): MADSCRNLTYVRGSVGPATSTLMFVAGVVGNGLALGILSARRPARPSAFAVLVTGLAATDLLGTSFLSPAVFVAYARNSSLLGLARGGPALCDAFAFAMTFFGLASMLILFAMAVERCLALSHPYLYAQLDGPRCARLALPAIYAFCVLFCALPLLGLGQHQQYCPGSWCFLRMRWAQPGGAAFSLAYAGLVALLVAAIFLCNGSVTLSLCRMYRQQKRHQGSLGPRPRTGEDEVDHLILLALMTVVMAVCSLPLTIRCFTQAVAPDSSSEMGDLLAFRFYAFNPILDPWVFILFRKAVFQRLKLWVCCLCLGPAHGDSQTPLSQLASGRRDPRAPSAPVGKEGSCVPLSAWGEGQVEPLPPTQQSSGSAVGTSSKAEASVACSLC
Chain of Prostaglandin E2 receptor EP2 subtype (P43116 whole entry): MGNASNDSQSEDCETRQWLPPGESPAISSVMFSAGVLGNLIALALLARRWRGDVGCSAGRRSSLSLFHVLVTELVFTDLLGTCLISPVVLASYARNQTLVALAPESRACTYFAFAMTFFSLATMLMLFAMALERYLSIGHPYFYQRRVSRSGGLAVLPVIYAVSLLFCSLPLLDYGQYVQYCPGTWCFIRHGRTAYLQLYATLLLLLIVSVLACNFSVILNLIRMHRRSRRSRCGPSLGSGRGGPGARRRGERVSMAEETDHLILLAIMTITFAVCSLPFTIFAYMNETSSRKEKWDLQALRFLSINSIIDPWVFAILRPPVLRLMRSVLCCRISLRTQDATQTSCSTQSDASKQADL
Chain of Cytochrome P450 2C9 (P11712 whole entry): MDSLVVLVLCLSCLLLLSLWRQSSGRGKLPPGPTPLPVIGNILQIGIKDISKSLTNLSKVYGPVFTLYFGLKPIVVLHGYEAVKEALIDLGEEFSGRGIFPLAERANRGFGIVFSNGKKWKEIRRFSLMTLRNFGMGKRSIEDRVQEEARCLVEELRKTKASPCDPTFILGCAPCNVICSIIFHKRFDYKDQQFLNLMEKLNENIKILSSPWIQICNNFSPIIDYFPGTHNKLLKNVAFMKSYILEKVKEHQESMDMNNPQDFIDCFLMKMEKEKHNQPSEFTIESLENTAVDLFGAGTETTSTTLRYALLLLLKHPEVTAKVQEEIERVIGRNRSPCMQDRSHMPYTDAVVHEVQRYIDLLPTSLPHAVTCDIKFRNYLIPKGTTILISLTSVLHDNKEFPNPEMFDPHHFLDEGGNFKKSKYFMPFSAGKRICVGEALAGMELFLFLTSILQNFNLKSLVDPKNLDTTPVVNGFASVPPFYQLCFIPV
T1 sequence (P08684 whole entry): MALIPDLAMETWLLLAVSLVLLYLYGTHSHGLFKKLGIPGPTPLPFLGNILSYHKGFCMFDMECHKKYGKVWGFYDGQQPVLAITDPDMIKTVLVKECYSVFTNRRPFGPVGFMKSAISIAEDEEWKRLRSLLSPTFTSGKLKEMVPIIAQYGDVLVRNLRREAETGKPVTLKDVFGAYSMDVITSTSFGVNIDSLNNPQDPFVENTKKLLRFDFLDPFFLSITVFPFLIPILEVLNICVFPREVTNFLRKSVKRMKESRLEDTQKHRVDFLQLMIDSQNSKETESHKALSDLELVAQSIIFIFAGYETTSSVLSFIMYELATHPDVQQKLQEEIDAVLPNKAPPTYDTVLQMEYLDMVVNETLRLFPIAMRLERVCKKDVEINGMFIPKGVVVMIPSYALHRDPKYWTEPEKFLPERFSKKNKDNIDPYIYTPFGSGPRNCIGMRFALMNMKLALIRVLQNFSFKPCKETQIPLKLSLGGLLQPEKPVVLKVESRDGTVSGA
Chain of Cytochrome P450 2D6 (P10635 whole entry): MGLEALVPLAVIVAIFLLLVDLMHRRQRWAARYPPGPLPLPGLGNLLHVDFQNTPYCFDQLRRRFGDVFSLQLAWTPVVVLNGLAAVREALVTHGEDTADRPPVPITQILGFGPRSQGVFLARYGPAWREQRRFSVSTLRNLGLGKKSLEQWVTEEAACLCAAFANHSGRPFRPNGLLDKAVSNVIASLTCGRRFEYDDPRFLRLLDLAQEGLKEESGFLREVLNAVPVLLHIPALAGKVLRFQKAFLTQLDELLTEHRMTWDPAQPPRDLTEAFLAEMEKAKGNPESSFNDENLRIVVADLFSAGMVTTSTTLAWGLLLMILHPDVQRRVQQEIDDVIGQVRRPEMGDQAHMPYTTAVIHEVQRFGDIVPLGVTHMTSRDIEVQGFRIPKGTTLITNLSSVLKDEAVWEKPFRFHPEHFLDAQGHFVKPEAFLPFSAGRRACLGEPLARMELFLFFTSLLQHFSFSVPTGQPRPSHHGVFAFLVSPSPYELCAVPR
Chain of Prostaglandin E2 receptor EP4 subtype (P35408 whole entry): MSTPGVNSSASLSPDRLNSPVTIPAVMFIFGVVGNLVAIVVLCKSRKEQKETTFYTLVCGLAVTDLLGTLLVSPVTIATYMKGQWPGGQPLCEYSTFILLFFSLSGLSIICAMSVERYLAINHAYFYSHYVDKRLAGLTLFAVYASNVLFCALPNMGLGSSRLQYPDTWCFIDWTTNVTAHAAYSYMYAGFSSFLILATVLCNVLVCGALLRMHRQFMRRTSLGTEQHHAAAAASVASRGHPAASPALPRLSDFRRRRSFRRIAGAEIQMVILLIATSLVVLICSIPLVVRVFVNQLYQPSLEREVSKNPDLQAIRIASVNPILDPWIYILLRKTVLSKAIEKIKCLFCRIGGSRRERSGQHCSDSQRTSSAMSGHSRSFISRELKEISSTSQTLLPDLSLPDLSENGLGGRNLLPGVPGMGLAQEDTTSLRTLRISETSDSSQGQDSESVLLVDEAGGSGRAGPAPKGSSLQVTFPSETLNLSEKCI

remaining at 0.5 h [1] | IC50 (Rattus norvegicus) | inhibition (INH) (Cytochrome P450 3A4 [2]) | IC50 [3] | remaining at 0.5 h [4] | remaining at 0.5 h [5] | IC50 [6] | SMILES | further results
74.4% | > 800 nM | Active | 0.2 nM | 71% | 80.1% | 6.5 nM | O=C(/C=C/c1cccc2c1N(Cc1ccc(Cl)cc1Cl)C(=O)C2(F)F)NS(=O)(=O)c1ccc(F)c(F)c1 | –
105% | – | – | 1.3 nM | 63.8% | 32.9% | 5.4 nM | O=C(/C=C/c1cccc2c1N(Cc1ccc3ccccc3c1)C(=O)C2)NS(=O)(=O)c1cc(Cl)c(Cl)s1 | EC50 (Rattus norvegicus): 27 nM; remaining at 0.5 h [7]: 79.5%
73.1% | > 800 nM | Active | 0.2 nM | 82.8% | 70.4% | 5.5 nM | O=C(/C=C/c1cccc2c1N(Cc1ccc(Cl)cc1Cl)C(=O)C2(F)F)NS(=O)(=O)c1ccc(Cl)c(Cl)c1 | –
66.6% | > 800 nM | Active | 0.2 nM | 31.2% | 62.2% | 7.7 nM | O=C(/C=C/c1cccc2c1N(Cc1ccc(Cl)cc1Cl)C(=O)C2(F)F)NS(=O)(=O)c1cccc(Cl)c1 | –
– | – | – | 45.4 nM | – | – | – | O=C(/C=C/c1cccc2c1N(Cc1ccc(F)c(F)c1)C(=O)C2(CO)CO)NS(=O)(=O)c1ccc(F)c(F)c1 | IC50 [8]: Active
– | – | – | 3.8 nM | – | – | – | O=C(/C=C/c1cccc2c1N(Cc1ccc(Cl)cc1Cl)C(=O)C21OCCO1)NS(=O)(=O)c1cc(Cl)c(Cl)s1 | remaining at 0.5 h [9]: 28.4%; IC50 [8]: Active
– | – | – | 13 nM | – | – | 679 nM | O=C(/C=C/c1cccc2c1N(Cc1ccc3ccccc3c1)C(=O)C21OCCO1)NS(=O)(=O)c1cccs1 | remaining at 0.5 h [9]: 37.8%
– | > 800 nM | Active | 202 nM | – | – | – | O=C(/C=C/c1cccc2c1N(Cc1ccc3ccccc3c1)C(=O)C2(F)F)NS(=O)(=O)c1cccs1 | IC50 [8]: Active
79.4% | > 800 nM | Active | 0.3 nM | 41.3% | 62.1% | 4.5 nM | O=C(/C=C/c1cccc2c1N(Cc1ccc3ccccc3c1)C(=O)C2(F)F)NS(=O)(=O)c1ccc(Cl)c(Cl)c1 | –
43.5% | – | – | 3.5 nM | 32.6% | 48% | 96.5 nM | CC1C(=O)N(Cc2ccc3ccccc3c2)c2c(/C=C/C(=O)NS(=O)(=O)c3cccs3)cccc21 (centres undefined) | remaining at 0.5 h [7]: 81.8%; remaining at 0.5 h [10]: 35.3%
48.2% | – | – | 4.4 nM | 67.7% | 8% | 3.2 nM | CC1C(=O)N(Cc2ccc3ccccc3c2)c2c(/C=C/C(=O)NS(=O)(=O)c3cc(Cl)c(Cl)s3)cccc21 (centres undefined) | EC50 (Rattus norvegicus): 2 nM; remaining at 0.5 h [7]: 67.7%
94.4% | > 800 nM | Active | 3.8 nM | 100% | 94.8% | 64 nM | O=C(/C=C/c1cccc2c1N(Cc1ccc(Cl)cc1Cl)C(=O)C2(F)F)NS(=O)(=O)c1cc(Cl)c(Cl)s1 | remaining at 0.5 h [7]: 83.3%; remaining at 0.5 h [10]: 67.3%
– | > 800 nM | Active | 237 nM | – | – | – | O=C(/C=C/c1cccc2c1N(Cc1ccc(Cl)cc1Cl)C(=O)C2(F)F)NS(=O)(=O)c1cccs1 | IC50 [8]: Active
74.6% | > 800 nM | Active | 0.2 nM | 60.6% | 77.4% | 5.6 nM | O=C(/C=C/c1cccc2c1N(Cc1ccc(Cl)cc1Cl)C(=O)C2(F)F)NS(=O)(=O)c1cc(F)c(F)cc1F | –
76.8% | – | – | 2.9 nM | 56.8% | 46.3% | 92.8 nM | O=C(/C=C/c1cccc2c1N(Cc1ccc(Cl)cc1Cl)C(=O)C2)NS(=O)(=O)c1cc(Cl)c(Cl)s1 | remaining at 0.5 h [10]: 76.9%
– | – | – | 56 nM | – | – | – | O=C(/C=C/c1cccc2c1N(Cc1ccc(Cl)cc1Cl)C(=O)C2)NS(=O)(=O)c1cccs1 | IC50 [8]: Active
95.6% | – | Not Active | 0.6 nM | 73.5% | 99.7% | 9.4 nM | O=C(/C=C/c1cccc2c1N(Cc1ccc3ccccc3c1)C(=O)C2O)NS(=O)(=O)c1cc(F)c(F)cc1F (centres undefined) | inhibition (INH) (Cytochrome P450 1A2): Not Active; EC50 (Rattus norvegicus): 69 nM; inhibition (INH) (Cytochrome P450 2D6): Not Active; IC50 [11]: > 20 µM; IC50 [12]: > 20 µM; IC50 (Prostacyclin receptor): > 20 µM; inhibition (INH) (Cytochrome P450 3A4 [13]): Active; IC50 [14]: 8.7 µM; inhibition (INH) (Cytochrome P450 2C9): Active
79.3% | > 800 nM | Active | 11.6 nM | 80.7% | 71.8% | 20.8 nM | O=C(/C=C/c1cccc2c1N(Cc1ccc3ccccc3c1)C(=O)C2(F)F)NS(=O)(=O)c1cc(Cl)c(Cl)s1 | –
68.8% | > 800 nM | Active | 0.3 nM | 47.9% | 54.2% | 9.3 nM | O=C(/C=C/c1cccc2c1N(Cc1ccc3ccccc3c1)C(=O)C2(F)F)NS(=O)(=O)c1cc(F)c(F)cc1F | –
97.7% | – | Not Active | 0.9 nM | 83.4% | 103% | 19.4 nM | O=C(/C=C/c1cccc2c1N(Cc1ccc3ccccc3c1)C(=O)C2O)NS(=O)(=O)c1ccc(F)cc1 (centres undefined) | inhibition (INH) (Cytochrome P450 1A2): Not Active; EC50 (Rattus norvegicus): 63 nM; inhibition (INH) (Cytochrome P450 2D6): Not Active; IC50 [11]: > 20 µM; IC50 [12]: > 20 µM; IC50 (Prostacyclin receptor): > 20 µM; half-life [15]: 126 min; inhibition (INH) (Cytochrome P450 3A4 [13]): Active; IC50 [14]: 15.1 µM; half-life [16]: 105 min; inhibition (INH) (Cytochrome P450 2C9): Active
89.3% | – | Not Active | 1.6 nM | 72.7% | 87.9% | 7.6 nM | O=C(/C=C/c1cccc2c1N(Cc1ccc3ccccc3c1)C(=O)C2O)NS(=O)(=O)c1ccc(F)c(F)c1 (centres undefined) | inhibition (INH) (Cytochrome P450 1A2): Not Active; EC50 (Rattus norvegicus): 87 nM; inhibition (INH) (Cytochrome P450 2D6): Not Active; IC50 [11]: > 20 µM; IC50 [12]: > 20 µM; IC50 (Prostacyclin receptor): > 20 µM; inhibition (INH) (Cytochrome P450 3A4 [13]): Active; IC50 [14]: 2.3 µM; inhibition (INH) (Cytochrome P450 2C9): Active
68.1% | > 800 nM | Active | 0.2 nM | 47.1% | 45% | 5 nM | O=C(/C=C/c1cccc2c1N(Cc1ccc3ccccc3c1)C(=O)C2(F)F)NS(=O)(=O)c1ccc(F)c(F)c1 | –
64.5% | > 800 nM | Active | 0.1 nM | 21.6% | 21% | 1.9 nM | O=C(/C=C/c1cccc2c1N(Cc1ccc3ccccc3c1)C(=O)C2(F)F)NS(=O)(=O)c1cccc(Cl)c1 | –
